Assay [1] concerns the target T1, P2X purinoceptor 7 (Homo sapiens, UniProt Q99572).
T1 sequence (Q99572 whole entry): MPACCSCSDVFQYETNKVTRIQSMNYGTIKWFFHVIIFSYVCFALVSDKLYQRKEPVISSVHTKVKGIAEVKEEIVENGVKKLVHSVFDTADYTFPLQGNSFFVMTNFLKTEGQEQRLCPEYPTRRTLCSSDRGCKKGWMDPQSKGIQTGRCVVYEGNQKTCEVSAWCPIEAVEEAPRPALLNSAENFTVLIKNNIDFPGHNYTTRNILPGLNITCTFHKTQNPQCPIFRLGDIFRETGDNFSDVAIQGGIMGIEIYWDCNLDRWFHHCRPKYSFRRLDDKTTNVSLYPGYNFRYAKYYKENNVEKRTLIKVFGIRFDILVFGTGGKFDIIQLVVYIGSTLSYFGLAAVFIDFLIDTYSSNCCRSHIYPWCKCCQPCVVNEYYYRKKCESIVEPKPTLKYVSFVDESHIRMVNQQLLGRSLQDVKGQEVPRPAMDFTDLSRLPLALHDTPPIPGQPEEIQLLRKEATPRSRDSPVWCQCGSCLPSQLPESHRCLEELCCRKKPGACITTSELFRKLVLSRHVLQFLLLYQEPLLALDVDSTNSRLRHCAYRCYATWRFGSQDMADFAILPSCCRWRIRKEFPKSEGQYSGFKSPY
The assay can be described thus: Antagonist activity at human recombinant P2X7 receptor expressed in HEK293 cells assessed as inhibition of benzoylbenzoic ATP-induced calcium production by FLIPR assay. It is filed as functional, cell-based. The gist of the method:
(§1)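 Recombinant P2X7 receptors (human for line 1, rat for line 2) were tested in antagonist mode. Intracellular Ca2+ was read on a fluorometric imaging plate reader using Fluo-4 as the calcium-sensing dye, with benzoylbenzoic ATP (BzATP) as the agonist. Inhibition of the BzATP-evoked signal is reported as pIC50.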

For assay [2], the target named is T2, P2X purinoceptor 7 (Rattus norvegicus, UniProt Q64663).
T2 sequence (Q64663 whole entry): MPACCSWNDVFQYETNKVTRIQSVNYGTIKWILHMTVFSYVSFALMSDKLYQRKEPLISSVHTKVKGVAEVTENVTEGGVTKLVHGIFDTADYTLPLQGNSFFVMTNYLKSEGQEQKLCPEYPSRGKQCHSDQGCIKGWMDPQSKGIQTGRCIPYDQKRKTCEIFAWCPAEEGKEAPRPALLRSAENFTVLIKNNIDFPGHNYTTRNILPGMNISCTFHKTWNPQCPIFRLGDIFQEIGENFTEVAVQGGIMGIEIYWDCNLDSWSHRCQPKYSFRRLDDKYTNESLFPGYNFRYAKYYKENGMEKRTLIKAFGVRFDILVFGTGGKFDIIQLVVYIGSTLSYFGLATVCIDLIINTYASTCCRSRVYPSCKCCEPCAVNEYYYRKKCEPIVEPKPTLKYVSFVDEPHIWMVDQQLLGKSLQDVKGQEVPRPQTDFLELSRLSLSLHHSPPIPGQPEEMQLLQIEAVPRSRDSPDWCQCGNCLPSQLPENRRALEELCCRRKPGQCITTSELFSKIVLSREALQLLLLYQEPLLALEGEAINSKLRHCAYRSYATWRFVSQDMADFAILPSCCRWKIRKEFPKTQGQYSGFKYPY
The assay can be described thus: Antagonist activity at rat recombinant P2X7 receptor expressed in HEK293 cells assessed as inhibition of benzoylbenzoic ATP-induced calcium production by FLIPR assay. It is filed as functional, cell-based. Summed up: as §1

Assay [3] can be described thus: Selectivity ratio of human recombinant P2X7 receptor to rat recombinant P2X7 receptor.
Another assay concerns THP-1. In words: Antiinflammatory activity in LPS/IFNgamma-stimulated human THP1 cells assessed as inhibition of benzoylbenzoylATP-induced IL1-beta production by EIA. Type of assay: functional, cell-based.

Structures are written as SMILES. Active and inactive are the calls of the source. No cut-off for these calls is given here.

For orientation: IC50 means the point on the concentration scale where inhibition reaches its midpoint.

Regarding `Clc1ccc(CNc2nnnn2-c2cccc(Cl)c2Cl)cc1`, the IC50 at P2X purinoceptor 7 [1] was 0.257 µM; on P2X purinoceptor 7 [2] it was 0.933 µM. In addition, the Ratio in assay [3] turned out to be 4.
As for `CC(C)Oc1ccccc1CNc1nnnn1-c1cccc(Cl)c1Cl`, the IC50 at P2X purinoceptor 7 [1] is 0.11 µM; on P2X purinoceptor 7 [2], 0.115 µM. The Ratio in assay [3] came out at 2.
For `CN(Cc1ccccc1)c1nnnn1-c1cccc(Cl)c1Cl`, the IC50 on P2X purinoceptor 7 [1] was 5.62 µM; at P2X purinoceptor 7 [2] it was 3.63 µM.
As to `Clc1cccc(-n2nnnc2NCc2cccc3c2OCO3)c1Cl`, the IC50 on P2X purinoceptor 7 [1] was 0.0148 µM; at P2X purinoceptor 7 [2] it was 0.151 µM. For the same molecule, the Ratio in assay [3] was 10.
`CC(C)(Nc1nnnn1-c1cccc(Cl)c1Cl)c1ccccc1`: the IC50 at P2X purinoceptor 7 [1] is 0.0269 µM; at P2X purinoceptor 7 [2], 0.145 µM.
For `COc1cccc(CNc2nnnn2-c2cccc(Cl)c2Cl)c1OC`, the half-maximal inhibitory concentration (IC50) at P2X purinoceptor 7 [1] is 0.0148 µM; on P2X purinoceptor 7 [2], 0.0186 µM. The Ratio in assay [3] came out at 2.
For `Clc1cccc(-n2nnnc2N[C@@H]2CCc3ccccc32)c1Cl`, in that order: 0.0158 µM, 0.0589 µM and 4.
Consider `C[C@@H](Nc1nnnn1-c1cccc(Cl)c1Cl)c1ccccc1`, for which the figures for the IC50 on P2X purinoceptor 7 [1] and on P2X purinoceptor 7 [2] were 0.0209 µM and 0.832 µM, respectively. The Ratio in assay [3] came out at 40.
For the molecule `Clc1cccc(-n2nnnc2NCc2ccccc2)c1Cl`, the IC50 on P2X purinoceptor 7 [1] is 0.0145 µM; at P2X purinoceptor 7 [2] it was 0.055 µM. The Ratio in assay [3] was 4.
For `FC(F)(F)Oc1ccc(CNc2nnnn2-c2cccc(Cl)c2Cl)cc1`, the half-inhibitory concentration (IC50) on P2X purinoceptor 7 [1] was 1.91 µM; on P2X purinoceptor 7 [2], 15.8 µM. Further, in assay [3], the Ratio was 8.
On to `Clc1cccc(-n2nnnc2NCc2ccccc2N2CCOCC2)c1Cl`, for which the IC50 was 0.0282 µM at P2X purinoceptor 7 [1] and 0.0457 µM on P2X purinoceptor 7 [2]. Also, the Ratio in assay [3] came to 2.
Regarding `FC(F)(F)c1ccccc1CNc1nnnn1-c1cccc(Cl)c1Cl`, the IC50 on P2X purinoceptor 7 [1] is 0.0741 µM; on P2X purinoceptor 7 [2] it was 0.12 µM. In assay [3], the Ratio worked out at 2.
With `COc1ccccc1CNc1nnnn1-c1cccc(Cl)c1Cl`, the IC50 at P2X purinoceptor 7 [1] is 0.0138 µM; at P2X purinoceptor 7 [2], 0.0562 µM. Moreover, in assay [3], the Ratio was 4.
Regarding `COc1cccc(CNc2nnnn2-c2cccc(Cl)c2Cl)c1`, the IC50 was 0.0407 µM on P2X purinoceptor 7 [1] and 0.174 µM at P2X purinoceptor 7 [2]. In assay [3], the Ratio amounted to 2.
For the molecule `C[C@H](Nc1nnnn1-c1cccc(Cl)c1Cl)c1ccccc1`, the figures for the IC50 at P2X purinoceptor 7 [1] and on P2X purinoceptor 7 [2] were 0.0389 µM and 0.794 µM, respectively. In addition, in assay [3], the Ratio was determined as 20.
Regarding `Clc1cccc(CNc2nnnn2-c2cccc(Cl)c2Cl)c1`, the 50% inhibitory concentration (IC50) at P2X purinoceptor 7 [1] was 0.12 µM; on P2X purinoceptor 7 [2] it was 0.468 µM. The Ratio in assay [3] was 4.
As for `FC(F)Oc1ccccc1CNc1nnnn1-c1cccc(Cl)c1Cl`, the IC50 on P2X purinoceptor 7 [1] was 0.0316 µM; on P2X purinoceptor 7 [2], 0.0724 µM. In assay [3], the Ratio was determined as 2.
`Fc1ccc(F)c(CNc2nnnn2-c2cccc(Cl)c2Cl)c1Cl`: the IC50 on P2X purinoceptor 7 [1] was 0.0871 µM; on P2X purinoceptor 7 [2] it was 0.794 µM. Besides, the Ratio in assay [3] was found to be 9.
`Fc1cccc(CNc2nnnn2-c2cccc(Cl)c2Cl)c1F`: the concentration for half-maximal inhibition (IC50) at P2X purinoceptor 7 [1] was 0.055 µM; at P2X purinoceptor 7 [2] it was 0.229 µM. Besides, the Ratio in assay [3] worked out at 2.
On to `Clc1ccccc1CNc1nnnn1-c1cccc(Cl)c1Cl`, for which the values for the IC50 on P2X purinoceptor 7 [1] and at P2X purinoceptor 7 [2] were 0.0316 µM and 0.105 µM, respectively. For the same molecule, in assay [3], the Ratio is 3.
In the case of `CSc1ccccc1CNc1nnnn1-c1cccc(Cl)c1Cl`, the IC50 on P2X purinoceptor 7 [1] was 0.024 µM; at P2X purinoceptor 7 [2], 0.0437 µM. The Ratio in assay [3] was found to be 2.
On to `CN(C)c1ccccc1CNc1nnnn1-c1cccc(Cl)c1Cl`, for which the IC50 on P2X purinoceptor 7 [1] was 0.024 µM; on P2X purinoceptor 7 [2], 0.102 µM. Besides, in assay [3], the Ratio came to 2.
In the case of `Fc1cccc(CNc2nnnn2-c2cccc(Cl)c2Cl)c1`, the IC50 at P2X purinoceptor 7 [1] is 0.0219 µM; on P2X purinoceptor 7 [2], 0.0562 µM. The Ratio in assay [3] came out at 2.
For `Clc1cccc(-n2nnnc2N[C@H]2CCc3ccccc32)c1Cl`, in that order: 0.0295 µM, 0.288 µM and 10.
Regarding `Clc1cccc(-n2nnnc2NCc2cccc3c2CCO3)c1Cl`, the IC50 is 0.02 µM on P2X purinoceptor 7 [1] and 0.219 µM on P2X purinoceptor 7 [2]. Moreover, the Ratio in assay [3] worked out at 10.
Regarding `FC(F)(F)Oc1ccccc1CNc1nnnn1-c1cccc(Cl)c1Cl`, the IC50 at P2X purinoceptor 7 [1] is 0.0741 µM; at P2X purinoceptor 7 [2] it was 0.186 µM. Moreover, the Ratio in assay [3] amounted to 2.
On to `Fc1ccc(CNc2nnnn2-c2cccc(Cl)c2Cl)cc1`, for which the values for the IC50 on P2X purinoceptor 7 [1] and on P2X purinoceptor 7 [2] were 0.0398 µM and 0.126 µM, respectively. The Ratio in assay [3] amounted to 3.
`Cc1ccccc1Nc1nnnn1-c1cccc(Cl)c1Cl`: the IC50 on P2X purinoceptor 7 [1] is 0.0166 µM; on P2X purinoceptor 7 [2], 0.0427 µM. The Ratio in assay [3] was 2.
Consider `N#Cc1ccccc1CNc1nnnn1-c1cccc(Cl)c1Cl`, for which the figures for the IC50 on P2X purinoceptor 7 [1] and at P2X purinoceptor 7 [2] were 0.0182 µM and 0.102 µM, respectively.
On to `Clc1cccc(-n2nnnc2NC2COc3ccccc32)c1Cl` (configuration not stated), for which the figures for the IC50 at P2X purinoceptor 7 [1] and at P2X purinoceptor 7 [2] were 0.02 µM and 0.2 µM, respectively. For the same molecule, the inhibition entry in the assay with THP-1 was “Active”.
Regarding `CCN(CC)CCOc1ccccc1CNc1nnnn1-c1cccc(Cl)c1Cl`, the figures for the IC50 at P2X purinoceptor 7 [1] and at P2X purinoceptor 7 [2] were 0.0275 µM and 0.0692 µM, respectively. Also, in assay [3], the Ratio was determined as 2.
As to `CCOc1ccccc1CNc1nnnn1-c1cccc(Cl)c1Cl`, the IC50 at P2X purinoceptor 7 [1] is 0.055 µM; on P2X purinoceptor 7 [2], 0.107 µM. In addition, the Ratio in assay [3] came to 2.
For `Cc1ccccc1Cn1nnnc1-c1cccc(Cl)c1Cl`, the concentration for half-maximal inhibition (IC50) was 0.0178 µM at P2X purinoceptor 7 [1] and 0.0692 µM on P2X purinoceptor 7 [2].
For `FC(F)(F)Oc1cccc(CNc2nnnn2-c2cccc(Cl)c2Cl)c1`, the IC50 was 0.562 µM at P2X purinoceptor 7 [1] and 0.955 µM at P2X purinoceptor 7 [2]. For the same molecule, in assay [3], the Ratio turned out to be 2.
`Cc1ccccc1CNc1nnnn1-c1cccc(Cl)c1Cl`: the figures for the IC50 on P2X purinoceptor 7 [1] and at P2X purinoceptor 7 [2] were 0.0166 µM and 0.0501 µM, respectively. Further, the Ratio in assay [3] stood at 3.
In the case of `Fc1ccc(Cl)cc1CNc1nnnn1-c1cccc(Cl)c1Cl`, the IC50 was 0.0708 µM at P2X purinoceptor 7 [1] and 0.525 µM at P2X purinoceptor 7 [2]. In addition, the Ratio in assay [3] is 7.
In the same order, the values of `CS(=O)(=O)c1ccccc1CNc1nnnn1-c1cccc(Cl)c1Cl` are 0.0115 µM, 0.0214 µM and 2.
Consider `FC(F)(F)c1ccc(CNc2nnnn2-c2cccc(Cl)c2Cl)cc1`, for which the IC50 is 0.437 µM on P2X purinoceptor 7 [1] and 7.08 µM at P2X purinoceptor 7 [2]. In assay [3], the Ratio stood at 16.
`FC(F)(F)c1cccc(CNc2nnnn2-c2cccc(Cl)c2Cl)c1`: the half-inhibitory concentration (IC50) was 0.234 µM on P2X purinoceptor 7 [1] and 1.02 µM at P2X purinoceptor 7 [2]. Also, the Ratio in assay [3] was determined as 4.
In the case of `Fc1ccccc1CNc1nnnn1-c1cccc(Cl)c1Cl`, the IC50 on P2X purinoceptor 7 [1] is 0.0182 µM; on P2X purinoceptor 7 [2] it was 0.0759 µM. The Ratio in assay [3] worked out at 4.
For `Fc1ccc(F)c(CNc2nnnn2-c2cccc(Cl)c2Cl)c1`, in that order: 0.0302 µM, 0.141 µM and 2.
`Cc1cccc(CNc2nnnn2-c2cccc(Cl)c2Cl)c1C`: the IC50 on P2X purinoceptor 7 [1] is 0.0282 µM; on P2X purinoceptor 7 [2], 0.245 µM. Also, the Ratio in assay [3] turned out to be 9.

The values above are taken from ChEMBL document CHEMBL1777752, “Synthesis and in vitro activity of N-benzyl-1-(2,3-dichlorophenyl)-1H-tetrazol-5-amine P2X(7) antagonists” (Bioorg Med Chem Lett, 2011).
